Measurements taken from PMC2842983 (Journal of medicinal chemistry, 2010).
“Also recorded” adds a separate entry of the source. Blank lines part the entries; values can stand above or below the compound they belong to.

Experiments:
FGFR1 kinase [1] = target: T1, FGFR1 kinase (Homo sapiens, UniProt P11362); conditions: cited from earlier work; for IC50: read-out: IC50 for FGFR1 kinase activity
PDGFR = conditions: cited from earlier work
insulin receptor (InsR) = conditions: cited from earlier work
EGFR [2] = target: T2, EGFR (Homo sapiens, UniProt P00533); conditions: cited from earlier work
[3] = system: Src, InsR, EGFR, PDGFR, and several other kinases; conditions: cited from earlier work
FGFR1 kinase [4] = target: T1, FGFR1 kinase; experiment: ALPHAScreen assay, inhibition of FGFR1 kinase; type: biochemical; conditions: na = not active in the assay
EGFR [5] = target: T2, EGFR; experiment: ALPHAScreen kinase assay, EGFR; type: biochemical
In short: (§1)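 Recombinant kinase was sourced commercially. In the AlphaScreen format, kinase, biotinylated peptide, ATP and test compound were combined across 10 wells, typically spanning 0.01 µM to 250 µM compound. Phosphorylation ran for 30 minutes and was stopped with EDTA. Phosphopeptide was detected with anti-phosphotyrosine acceptor beads and streptavidin donor beads, and IC50 was derived from the concentration series.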

InsR = InsR (Homo sapiens, UniProt P06213); experiment: ALPHAScreen kinase assay, InsR; type: biochemical; conditions: kinase from Millipore, na = not active
In short: as §1

T1 sequence (P11362 478-767 limits assumed): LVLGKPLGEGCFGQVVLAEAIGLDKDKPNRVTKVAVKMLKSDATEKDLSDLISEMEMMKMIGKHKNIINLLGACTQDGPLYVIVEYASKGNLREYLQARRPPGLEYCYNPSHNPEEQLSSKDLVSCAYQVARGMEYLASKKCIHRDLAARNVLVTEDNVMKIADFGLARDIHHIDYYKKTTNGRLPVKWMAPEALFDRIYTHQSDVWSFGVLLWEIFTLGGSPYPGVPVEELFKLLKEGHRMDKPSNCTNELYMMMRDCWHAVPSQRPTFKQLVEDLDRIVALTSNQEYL
T2 sequence (P00533 25-1210, species assumed): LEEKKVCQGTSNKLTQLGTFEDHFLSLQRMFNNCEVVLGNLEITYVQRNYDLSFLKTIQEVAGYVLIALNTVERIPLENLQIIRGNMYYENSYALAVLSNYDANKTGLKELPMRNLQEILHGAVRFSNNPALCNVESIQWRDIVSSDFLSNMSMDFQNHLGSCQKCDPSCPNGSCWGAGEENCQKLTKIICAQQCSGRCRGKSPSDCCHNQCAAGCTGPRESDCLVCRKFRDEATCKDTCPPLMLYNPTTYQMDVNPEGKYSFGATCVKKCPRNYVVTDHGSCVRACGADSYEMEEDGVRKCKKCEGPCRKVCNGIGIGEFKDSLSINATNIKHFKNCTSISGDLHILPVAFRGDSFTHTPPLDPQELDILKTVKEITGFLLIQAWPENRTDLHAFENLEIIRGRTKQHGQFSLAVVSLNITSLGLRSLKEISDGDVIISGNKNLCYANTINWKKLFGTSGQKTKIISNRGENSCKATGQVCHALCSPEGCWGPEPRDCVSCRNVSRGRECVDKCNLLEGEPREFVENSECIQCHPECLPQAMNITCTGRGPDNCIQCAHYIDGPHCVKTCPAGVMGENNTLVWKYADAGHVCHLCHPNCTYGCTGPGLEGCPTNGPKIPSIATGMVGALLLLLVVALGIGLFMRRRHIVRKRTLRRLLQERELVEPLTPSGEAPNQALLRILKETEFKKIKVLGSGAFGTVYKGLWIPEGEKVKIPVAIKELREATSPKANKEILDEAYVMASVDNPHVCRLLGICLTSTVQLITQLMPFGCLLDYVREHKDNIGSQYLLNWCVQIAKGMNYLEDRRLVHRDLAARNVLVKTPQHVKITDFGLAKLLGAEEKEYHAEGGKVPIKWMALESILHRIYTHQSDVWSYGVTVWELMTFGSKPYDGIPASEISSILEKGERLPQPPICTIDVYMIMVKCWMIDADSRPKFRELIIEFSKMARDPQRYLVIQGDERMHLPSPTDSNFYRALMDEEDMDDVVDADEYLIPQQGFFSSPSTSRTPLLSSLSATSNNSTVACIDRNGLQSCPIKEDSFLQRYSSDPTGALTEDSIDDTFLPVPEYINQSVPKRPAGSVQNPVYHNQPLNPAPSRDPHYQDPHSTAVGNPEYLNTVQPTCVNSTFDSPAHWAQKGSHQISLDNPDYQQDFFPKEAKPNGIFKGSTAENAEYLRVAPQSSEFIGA
Sequence of InsR (P06213 28-1382, species assumed): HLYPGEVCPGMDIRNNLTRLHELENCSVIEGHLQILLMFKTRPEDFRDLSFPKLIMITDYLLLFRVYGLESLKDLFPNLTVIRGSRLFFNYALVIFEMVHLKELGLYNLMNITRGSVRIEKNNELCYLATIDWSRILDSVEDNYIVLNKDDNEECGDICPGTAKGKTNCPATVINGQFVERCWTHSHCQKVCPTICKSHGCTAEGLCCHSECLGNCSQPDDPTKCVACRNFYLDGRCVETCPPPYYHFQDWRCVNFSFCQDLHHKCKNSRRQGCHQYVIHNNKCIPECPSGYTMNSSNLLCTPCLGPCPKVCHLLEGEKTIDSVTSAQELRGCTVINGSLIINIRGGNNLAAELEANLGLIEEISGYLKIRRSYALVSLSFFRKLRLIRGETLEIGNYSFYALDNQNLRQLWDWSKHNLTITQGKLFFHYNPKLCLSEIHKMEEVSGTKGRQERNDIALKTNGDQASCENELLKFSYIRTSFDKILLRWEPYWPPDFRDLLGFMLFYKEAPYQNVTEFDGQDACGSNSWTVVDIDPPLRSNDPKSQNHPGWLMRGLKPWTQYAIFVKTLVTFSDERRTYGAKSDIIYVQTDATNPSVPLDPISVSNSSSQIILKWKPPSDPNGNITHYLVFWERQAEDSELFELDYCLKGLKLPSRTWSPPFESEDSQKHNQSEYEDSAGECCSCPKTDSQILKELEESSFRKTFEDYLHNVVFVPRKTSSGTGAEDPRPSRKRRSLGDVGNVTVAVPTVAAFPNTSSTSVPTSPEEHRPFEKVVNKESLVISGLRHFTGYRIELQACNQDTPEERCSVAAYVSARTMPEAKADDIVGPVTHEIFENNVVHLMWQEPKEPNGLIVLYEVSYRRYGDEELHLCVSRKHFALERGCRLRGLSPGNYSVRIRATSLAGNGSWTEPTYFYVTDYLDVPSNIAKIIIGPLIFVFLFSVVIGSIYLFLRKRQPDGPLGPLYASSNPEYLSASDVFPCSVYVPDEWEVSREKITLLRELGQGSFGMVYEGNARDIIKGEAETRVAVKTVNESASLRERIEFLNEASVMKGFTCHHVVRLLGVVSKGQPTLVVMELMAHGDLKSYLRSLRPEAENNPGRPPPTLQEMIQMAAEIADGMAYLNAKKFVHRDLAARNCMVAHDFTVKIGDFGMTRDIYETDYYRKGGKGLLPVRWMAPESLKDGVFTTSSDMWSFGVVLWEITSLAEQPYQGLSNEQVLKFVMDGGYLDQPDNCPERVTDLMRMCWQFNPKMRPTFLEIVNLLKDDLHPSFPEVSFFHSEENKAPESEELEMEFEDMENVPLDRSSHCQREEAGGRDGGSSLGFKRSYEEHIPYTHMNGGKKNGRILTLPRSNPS

SMILES: O=CN1CCN(c2ccc(/C=C3\C(=O)Nc4ccccc43)cc2)CC1 [compound 1, SU4984]
IC50 (FGFR1 kinase [1]): 10 to 20 µM
inhibition of PDGFR kinase activity (PDGFR): inhibits
inhibition of InsR kinase activity (insulin receptor (InsR)): inhibits
inhibition of EGFR kinase activity (EGFR [2]): does not inhibit

SMILES: Cc1c[nH]c(/C=C2\C(=O)Nc3ccccc32)c1CCC(=O)O [compound 2, SU5402]
IC50 (FGFR1 kinase [1]): 10 to 20 µM
inhibition of PDGFR kinase activity (PDGFR): weak inhibitor
inhibition of InsR kinase activity (insulin receptor (InsR)): does not inhibit
inhibition of EGFR kinase activity (EGFR [2]): does not inhibit

SMILES: CCN(CC)CCCCNc1ncc2cc(-c3cc(OC)cc(OC)c3)c(NC(=O)NC(C)(C)C)nc2n1 [compound 3, PD173074]
potency of FGFR1 inhibition (FGFR1 kinase [1]): nanomolar potency
IC50 for other kinases relative to FGFR1 [3]: ≥ 1000 fold

SMILES: CCOc1cc(/C=C2\NC(=S)NC2=O)ccc1OCCCOc1cc(C)cc(C)c1 [compound 29]
IC50 for inhibition of FGFR1 kinase (FGFR1 kinase [4]): weak activity

SMILES: COCc1cc(/C=C2\NC(=S)NC2=O)ccc1OCCCOc1cc(C)cc(C)c1 [compound 30]
IC50 for inhibition of FGFR1 kinase (FGFR1 kinase [4]): weak activity

SMILES: COc1ccc(-c2nc(=O)c3c4c(sc3[nH]2)CC(C)CC4)cc1OC (centres unmarked) [compound 35]
IC50 for inhibition of FGFR1 kinase (FGFR1 kinase [4]): do not inhibit

The next lines start with results.

IC50 for inhibition of FGFR1 kinase (FGFR1 kinase [4]): do not inhibit
SMILES: COc1cccc(-c2nc(=O)c3c4c(sc3[nH]2)CC(C)CC4)c1 (centres unmarked) [compound 36]

IC50 for inhibition of FGFR1 kinase (FGFR1 kinase [4]): eliminated activity
SMILES: COc1cc(-c2nc(=O)c3c([nH]2)sc2cc(C(F)(F)F)ccc23)ccc1OCC(=O)O [compound 39]

IC50 (EGFR [5]): 2000 nM
SMILES: COc1cc(-c2nc(=O)c3c([nH]2)sc2ccc(C)cc23)ccc1OCC(=O)O [compound 40]
IC50 InsR (InsR): does not inhibit; also recorded: no inhibition
